# Experimental data reported in ChEMBL document CHEMBL2040834, “Synthesis, crystal structures and electronic properties of isomers of chloro-pyridinylvinyl-1H-indoles” (Eur J Med Chem, 2012).
# Key:
# [1] = target: T1, Tryptophan 2,3-dioxygenase (Homo sapiens, UniProt P48775); test: Inhibition of human purified TDO assessed as initial rate of L-Trp oxidation at 100 uM of substrate concentration
# [2] = Solubility of the compound in 0.1 M of boric acid at pH 9 by HTS-PCF filter plate analysis; type: physicochemical; details: buffer
# Method in brief: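 Solubility measured by filter-plate filtration at 2.5% final DMSO. Buffers: pH 1.0 (0.1 M HCl, 20 mM NaCl), pH 7.4 (50 mM phosphate, 30 mM NaCl), pH 9.0 (0.1 M boric acid, 20 mM NaCl). Filtrate quantified by C18 LC/MS with UV detection at 254 nm, using a 5–95% acetonitrile gradient in 0.1% acetic acid.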
# [3] = target: T1, Tryptophan 2,3-dioxygenase; test: Inhibition of human purified TDO assessed as formation of kynurenine from N-formylkynurenine preincubated for 10 mins measured after 5 to 20 mins by discontinuous colorimetric method
# [4] = target: T1, Tryptophan 2,3-dioxygenase; test: Competitive inhibition of human purified TDO by Henri-Michaelis-Menten equation analysis
# Method in brief: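 Recombinant human TDO expressed in E. coli, purified. Kynurenine formation read at 480 nm with Ehrlich's reagent after TCA stop and 65 °C hydrolysis. L-Trp and inhibitor concentrations both varied. Initial rates fitted to Henri–Michaelis–Menten equation for competitive Ki; Km obtained from the same data.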
# T1 sequence (P48775 whole entry): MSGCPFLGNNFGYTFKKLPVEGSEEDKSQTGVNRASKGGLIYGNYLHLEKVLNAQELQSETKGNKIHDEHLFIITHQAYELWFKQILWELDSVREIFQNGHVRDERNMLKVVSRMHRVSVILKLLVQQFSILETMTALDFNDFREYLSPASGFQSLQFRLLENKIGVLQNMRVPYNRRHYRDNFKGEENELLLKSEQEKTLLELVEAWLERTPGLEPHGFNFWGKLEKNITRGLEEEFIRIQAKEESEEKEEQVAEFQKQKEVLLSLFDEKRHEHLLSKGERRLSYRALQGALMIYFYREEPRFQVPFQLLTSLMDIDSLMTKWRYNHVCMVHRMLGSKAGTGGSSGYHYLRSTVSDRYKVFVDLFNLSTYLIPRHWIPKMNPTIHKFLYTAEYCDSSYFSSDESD
Structure (SMILES),IC50 [1] [µM],solubility [2] [mg/mL],IC50 [3] [µM],Ki [4] [µM]
Clc1cccc2c(/C=C/c3cccnc3)c[nH]c12,32,6,> 50,21
Clc1ccc2c(/C=C/c3cccnc3)c[nH]c2c1,,32.1,5,
Clc1ccc2[nH]cc(/C=C/c3cccnc3)c2c1,,76,10,
